Experimental data reported in ChEMBL document CHEMBL2046352, “Discovery of novel 5-(ethyl or hydroxymethyl) analogs of 2'-'up' fluoro (or hydroxyl) pyrimidine nucleosides as a new class of Mycobacterium tuberculosis, Mycobacterium bovis and Mycobacterium avium inhibitors” (Bioorg Med Chem, 2012).
Active and inactive are the calls of the source. No cut-off for these calls is given here.

What was measured:
[1] = tested on: Mycobacterium tuberculosis; assay: Antimycobacterial activity against Mycobacterium tuberculosis H37Ra assessed as inhibition of microbial growth at 0.5 ug/ml incubated for 6 days by MABA method; format: functional; conditions: 144 h, read-out: GI
Outline: (§1)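 Microplate alamar blue assay in 7H9GC medium. Compounds dissolved in DMSO at 10 mg/mL (stock), diluted to 100, 50, 25, 10, 5, 1 and 0.5 ug/mL, each in triplicate. Frozen inoculum added at final 2.5 x 10^5 CFU/mL. Bacteria-alone and medium-alone control wells. Read by colour change and fluorescence. % inhibition = (test − M bkg)/(B − M bkg) x 100, mean of two experiments. MIC50 = lowest concentration giving ≥50% inhibition.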

Mycobacterium avium [2] = assay: Antimycobacterial activity against Mycobacterium avium ATCC 25291 assessed as inhibition of microbial growth at 2 ug/ml incubated for 6 days by MABA method; format: functional, Mycobacterium avium subsp. avium ATCC 25291; conditions: ATCC 25291, 144 h, read-out: GI
[3] = tested on: Mycobacterium tuberculosis; assay: Antimycobacterial activity against Mycobacterium tuberculosis H37Rv assessed as inhibition of microbial growth at 2 ug/ml by radiometric-BACTEC assay; format: functional, organism-based
[4] = tested on: Mycobacterium tuberculosis; assay: Antimycobacterial activity against Mycobacterium tuberculosis H37Ra assessed as inhibition of microbial growth at 100 ug/ml incubated for 6 days by MABA method; format: functional; conditions: 144 h, read-out: GI; outline: as §1
[5] = tested on: Mycobacterium tuberculosis; assay: Antimycobacterial activity against Mycobacterium tuberculosis H37Ra assessed as inhibition of microbial growth at 50 ug/ml incubated for 6 days by MABA method; format: functional; conditions: 144 h, read-out: GI; outline: as §1
[6] = tested on: Mycobacterium tuberculosis; assay: Antimycobacterial activity against Mycobacterium tuberculosis H37Ra assessed as inhibition of microbial growth at 10 ug/ml incubated for 6 days by MABA method; format: functional; conditions: 144 h, read-out: GI; outline: as §1
Mycobacterium avium [7] = assay: Antimycobacterial activity against Mycobacterium avium ATCC 25291 assessed as inhibition of microbial growth at 100 ug/ml incubated for 6 days by MABA method; format: functional, Mycobacterium avium subsp. avium ATCC 25291; conditions: ATCC 25291, 144 h, read-out: GI; outline: as §1
[8] = Toxicity against human HuH7 cells after 2 days by XTT assay; format: cell-based, Huh-7
Outline: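 Huh-7 hepatoma cells seeded at 2 x 10^4/well, allowed to attach 6–8 h, then exposed to 200, 100, 50, 10 and 1 ug/mL with a DMSO control for two days at 37 °C. Viability by XTT, 4 h at 37 °C, absorbance 450–500 nm.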

[9] = Toxicity against human HuH7 cells after 2 days by [3H]thymidine incorporation assay; format: cell-based, Huh-7
Outline: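 Huh-7 cells plated at 1 x 10^4/well and exposed in triplicate to 200, 100, 50, 10 and 1 ug/mL with a DMSO control for two days at 37 °C. Pulsed with 0.5 uCi/well [3H]-thymidine for 12–18 h, harvested onto filters, incorporation counted by liquid scintillation.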

[10] = tested on: Mycobacterium tuberculosis; assay: Antimycobacterial activity against Mycobacterium tuberculosis H37Ra assessed as inhibition of microbial growth at 5 ug/ml incubated for 6 days by MABA method; format: functional; conditions: 144 h, read-out: GI; outline: as §1
Mycobacterium avium [11] = assay: Antimycobacterial activity against Mycobacterium avium ATCC 25291 assessed as inhibition of microbial growth at 0.5 to 100 ug/ml incubated for 6 days by MABA method; format: functional, Mycobacterium avium subsp. avium ATCC 25291; outline: as §1
[12] = tested on: Mycobacterium tuberculosis; assay: Antimycobacterial activity against Mycobacterium tuberculosis H37Ra assessed as inhibition of microbial growth incubated for 6 days by MABA method; format: functional; conditions: 144 h; outline: as §1
Mycobacterium avium [13] = assay: Antimycobacterial activity against Mycobacterium avium ATCC 25291 assessed as inhibition of microbial growth at 50 ug/ml incubated for 6 days by MABA method; format: functional, Mycobacterium avium subsp. avium ATCC 25291; conditions: ATCC 25291, 144 h, read-out: GI; outline: as §1
Mycobacterium avium [14] = assay: Antimycobacterial activity against Mycobacterium avium ATCC 25291 assessed as inhibition of microbial growth at 10 ug/ml incubated for 6 days by MABA method; format: functional, Mycobacterium avium subsp. avium ATCC 25291; conditions: ATCC 25291, 144 h, read-out: GI; outline: as §1
Mycobacterium avium [15] = assay: Antimycobacterial activity against Mycobacterium avium ATCC 25291 assessed as inhibition of microbial growth incubated for 6 days by MABA method; format: functional, Mycobacterium avium subsp. avium ATCC 25291; conditions: ATCC 25291, 144 h; outline: as §1
[16] = tested on: Mycobacterium tuberculosis; assay: Antimycobacterial activity against Mycobacterium tuberculosis H37Rv assessed as inhibition of microbial growth by radiometric-BACTEC assay; format: functional
[17] = tested on: Mycobacterium tuberculosis; assay: Potency index, ratio of MIC50 for cycloserine to MIC50 for compound against Mycobacterium tuberculosis H37Ra incubated for 6 days by MABA method; format: functional
[18] = tested on: Mycobacterium tuberculosis; assay: Antimycobacterial activity against Mycobacterium tuberculosis H37Ra assessed as inhibition of microbial growth at 0.5 to 100 ug/ml incubated for 6 days by MABA method; format: functional; outline: as §1
[19] = tested on: Mycobacterium tuberculosis; assay: Antimycobacterial activity against Mycobacterium tuberculosis H37Ra assessed as inhibition of microbial growth at 15 to 20 ug/ml incubated for 6 days by MABA method; format: functional
[20] = tested on: Mycobacterium tuberculosis; assay: Antimycobacterial activity against Mycobacterium tuberculosis H37Rv assessed as inhibition of microbial growth at 1 ug/ml by radiometric-BACTEC assay; format: functional; conditions: read-out: GI
[21] = tested on: Mycobacterium tuberculosis; assay: Antimycobacterial activity against Mycobacterium tuberculosis H37Ra assessed as inhibition of microbial growth at 0.1 ug/ml incubated for 6 days by MABA method; format: functional; conditions: 144 h, read-out: GI

SMILES | inhibition of growth at 100 µg/mL [4] [%] | inhibition of growth at 50 µg/mL [5] [%] | inhibition of growth at 100 µg/mL (Mycobacterium avium [7]) [%] | CC50 at 48 h [8] [µg/mL] | CC50 at 48 h [9] [µg/mL] | growth inhibition (GI) (Mycobacterium avium [11]) [%] | MIC50 [12] [µg/mL] | further results
CO[C@H]1/C=C/O[C@@]2(C)Oc3c(C)c(O)c4c(O)c(c(/C=N/N5CCN(C)CC5)c(O)c4c3C2=O)NC(=O)/C(C)=C\C=C\[C@H](C)[C@H](O)[C@@H](C)[C@@H](O)[C@@H](C)[C@H](OC(C)=O)[C@@H]1C [RIFAMPIN] |  |  |  |  |  |  |  | inhibition of growth at 0.5 µg/mL [1]: 100%; inhibition of growth at 2 µg/mL (Mycobacterium avium [2]): 90%; growth inhibition (GI) [3]: inactive
COCc1cn([C@@H]2O[C@H](CO)[C@@H](O)[C@@H]2O)c(=O)nc1N | 80 | 60 | 20 | > 100 | > 100 |  |  | inhibition of growth at 10 µg/mL [6]: 50%
CC[C@H]1OC(=O)[C@H](C)[C@@H](O[C@H]2C[C@@](C)(OC)[C@@H](O)[C@H](C)O2)[C@H](C)[C@@H](O[C@@H]2O[C@H](C)C[C@H](N(C)C)[C@H]2O)[C@](C)(OC)C[C@@H](C)C(=O)[C@H](C)[C@@H](O)[C@]1(C)O [CLARITHROMYCIN] |  |  |  |  |  |  |  | inhibition of growth at 2 µg/mL (Mycobacterium avium [2]): 100%
CCc1cn([C@@H]2O[C@H](CO)[C@@H](Br)[C@@H]2F)c(=O)[nH]c1=O | 78 | 65 |  | > 100 | > 100 | 0 | 5 | inhibition of growth at 10 µg/mL [6]: 56%; inhibition of growth at 5 µg/mL [10]: 50%
CCc1cn2c(nc1=O)O[C@@H]1[C@H](F)[C@H]2O[C@@H]1CO | 25 | 25 | 50 | > 100 | > 100 |  |  | inhibition of growth at 50 µg/mL (Mycobacterium avium [13]): 25%
O=c1[nH]c(=S)c(CO)cn1[C@@H]1O[C@H](CO)[C@@H](O)[C@@H]1O | 100 | 100 | 73 | > 100 | > 100 |  | 0.5 | inhibition of growth at 10 µg/mL [6]: 90%; inhibition of growth at 5 µg/mL [10]: 70%; inhibition of growth at 0.5 µg/mL [1]: 50%; inhibition of growth at 50 µg/mL (Mycobacterium avium [13]): 58%; inhibition of growth at 10 µg/mL (Mycobacterium avium [14]): 50%; MIC50 (Mycobacterium avium [15]): 10 µg/mL; MIC50 [16]: 1 µg/mL; Ratio [17]: 10
CCc1cn([C@@H]2O[C@H](CO)C[C@@H]2F)c(=O)[nH]c1=O | 25 |  | 25 | > 100 | > 100 |  |  | 
CCc1cn([C@@H]2O[C@H](CO)[C@@H](N=[N+]=[N-])[C@@H]2F)c(=O)[nH]c1=O |  |  |  | > 100 | > 100 | 0 |  | growth inhibition (GI) [18]: 0%
CCc1cn([C@@H]2O[C@H](COC(C)=O)[C@@H](OC(C)=O)[C@@H]2F)c(=O)[nH]c1=O | 68 | 55 | 35 | > 100 | > 100 |  |  | 
N[C@@H]1CONC1=O [CYCLOSERINE] | 100 | 100 |  |  |  |  | 5 | inhibition of growth at 10 µg/mL [6]: 60%; inhibition of growth at 5 µg/mL [10]: 50%; growth inhibition (GI) [19]: 80%
CCc1cn([C@@H]2O[C@H](CO)[C@@H](O)[C@@H]2F)c(=O)nc1N | 50 |  |  | > 100 | > 100 | 0 | 100 | 
O=c1[nH]c(=O)n([C@@H]2O[C@H](CO)[C@@H](O)[C@@H]2O)cc1CO |  |  |  | > 100 | > 100 | 0 |  | growth inhibition (GI) [18]: 0%
NNC(=O)c1ccncc1 [ISONIAZID] |  |  |  |  |  |  |  | inhibition of growth at 1 µg/mL [20]: 100%; inhibition of growth at 0.1 µg/mL [21]: 10%
CCc1cn([C@H]2O[C@@H](CO)[C@H](O)[C@H]2F)c(=O)[nH]c1=O (single isomer, unassigned) |  |  |  | > 100 | > 100 | 0 |  | growth inhibition (GI) [18]: 0%
CCc1cn([C@@H]2O[C@H](CO)[C@@H](O)[C@@H]2F)c(=O)[nH]c1=S | 60 | 50 | 35 | > 100 | > 100 |  | 50 | inhibition of growth at 50 µg/mL (Mycobacterium avium [13]): 25%
